Experimental data from publication PMC12065821 (Scientific Reports, 2025).

Assays:
[1] = system: human kidney proximal tubular HK-2 cells; details: identical dose of 0.75 mM; cited from earlier work
[2] = cited from earlier work
[3] = Plasma PK of CMS/CMS-E2 and formed colistin/colistin B; format: in vivo, rats; details: rat plasma, LC-MS/MS, NCA, mean ± SD
How it was run: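 Male Sprague-Dawley rats were dosed once i.p. in saline, and serial jugular-vein blood was taken before and after dosing. Blood was heparinised (1%), spun at 4,982 × g for 10 min at 4 °C, and plasma stored at −70 °C. Plasma (40 µL) went through WCX solid-phase extraction with polymyxin B1 internal standard, then LC-MS/MS. Prodrug was total (acid-hydrolysed) minus free analyte. […] Values are mean ± SD, compared by Wilcoxon rank sum.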

patients = details: meta-analyses; cited from earlier work
rats [4] = experiment: Maximal tolerability dose; format: in vivo; details: intraperitoneal
[5] = Kidney PK of CMS/CMS-E2 and formed colistin/colistin B; format: in vivo, rats; details: for Cmax CMS/CMS-E2 in kidneys: mean ± SD, SD
How it was run: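 Male Sprague-Dawley rats (300 ± 15 g) got one i.p. dose in saline. At each sampling time rats were anaesthetised with tiletamine-zolazepam (40 mg/kg) and killed, and the left kidney was frozen at −70 °C. Kidney cortex was homogenised in saline (1:10 m/v, 1% BSA). Samples went through WCX solid-phase extraction with polymyxin B1 internal standard, then LC-MS/MS. Prodrug was calculated as total (after […] sulfuric acid hydrolysis) minus free colistin/colistin B. Parameters came from non-compartmental analysis.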

[6] = rats; CMS and formed colistin; cited from earlier work
rats [7] = experiment: Kidney injury biomarkers: plasma CR and BUN; format: in vivo; details: rat plasma, mean ± SD
How it was run: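 Rats (male Sprague-Dawley) received one i.p. injection in saline, with a saline control group. Plasma came from serial heparinised jugular-vein samples, plus blood taken at sacrifice in a second cohort. Creatinine and blood urea nitrogen were measured on an automatic biochemical analyser. Peak levels and times to peak were taken from the time profiles and given as mean ± SD.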

rats [8] = experiment: Renal histological examination; format: in vivo; details: rat kidney; for histological lesions during the first 2 h: PAS stain; for maximal SQS: mean ± SD, SD
[9] = physiologically-based PK model; cited from earlier work
[10] = PK-TD model, PK component; format: in vivo; details: rats, single i.p. CMS 10 mg/kg CBA, one-compartment PK-TD model, mean ± SD
How it was run: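 Plasma prodrug and formed colistin/colistin B concentrations after i.p. dosing were fitted by a compartmental model. The final model used one compartment each for prodrug and formed drug, a conversion rate constant, and linear first-order total clearance from both. Fit was judged by R², AIC, BIC and visual inspection. Estimates are mean ± SD.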

rats [11] = experiment: PK-TD model, TD component; format: in vivo; details: i.p., mean ± SD
How it was run: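 Plasma creatinine and BUN time courses were linked to plasma colistin/colistin B through an indirect hypothetical effect compartment. K_e is the rate constant from the central to the effect compartment. The effect was linear: E = E₀ + S·C_e, with E₀ the pre-dose baseline. T_lag was calculated as 1/K_e. Fit was judged by R², AIC, BIC and visual inspection. Parameters are mean ± SD.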

[12] = single i.p. CMS or CMS-E2 20 mg/kg CBA
[13] = rat kidney cortex, single i.p. CMS or CMS-E2 20 mg/kg CBA, LC-MS/MS, NCA

In the case of colistin A, the “apoptotic effect relative to colistin B” value [1] is listed as “three times” and the plasma protein binding [2] is listed as 56.6 ± 9.25%.
In the case of colistin methanesulphonate [CMS], the “AUC0-inf CMS/CMS-E2 in plasma” value ([3]; single i.p. CMS 10 mg/kg CBA) is reported as 30700 ± 763 ng·h/mL, the “CL/F CMS/CMS-E2” value ([3]; single i.p. CMS 10 mg/kg CBA) is reported as 5.42 ± 0.132 mL/min/kg and the “Cmax CMS/CMS-E2 in plasma” value ([3]; single i.p. CMS 10 mg/kg CBA) is reported as 21400 ± 727 ng/mL. For the same substance, the “Tmax CMS/CMS-E2 in plasma” value ([3]; single i.p. CMS 10 mg/kg CBA) was 0.333 ± 0.118 h, the “Vd/F CMS/CMS-E2” value ([3]; single i.p. CMS 10 mg/kg CBA) was 0.213 ± 0.0362 L/kg and the “t1/2 CMS/CMS-E2 in plasma” value ([3]; single i.p. CMS 10 mg/kg CBA) was 0.453 ± 0.068 h. The “AUC0-inf CMS/CMS-E2 in plasma” value [3, 12] was 149000 ± 69600 ng·h/mL, the “CL/F CMS/CMS-E2” value [3, 12] was 2.99 ± 2.02 mL/min/kg and the “Cmax CMS/CMS-E2 in plasma” value [3, 12] was 39500 ± 13700 ng/mL. For the same substance, the “Tmax CMS/CMS-E2 in plasma” value [3, 12] was 1.30 ± 0.458 h, the “Vd/F CMS/CMS-E2” value [3, 12] was 0.266 ± 0.0816 L/kg and the “t1/2 CMS/CMS-E2 in plasma” value [3, 12] was 1.27 ± 0.557 h. The “incidence of CMS-associated nephrotoxicity” value (patients) was “up to 48%”, the maximal tolerability dose (rats [4]) was 20 mg/kg CBA and the “Tmax CMS/CMS-E2 in kidneys” value ([5]; rat kidney cortex, single i.p. CMS 10 mg/kg CBA, LC-MS/MS, NCA) was 2 h. For the same substance, the “Cmax CMS/CMS-E2 in kidneys” value ([5]; rat kidney cortex, single i.p. CMS 10 mg/kg CBA, LC-MS/MS) was 64.2 ± 38.1 µg/g, the “AUC0-inf CMS/CMS-E2 in kidneys” value [5, 13] was 1620 µg·h/g and the “Tmax CMS/CMS-E2 in kidneys” value [5, 13] was 4 h. The “t1/2 CMS/CMS-E2 in kidneys” value [5, 13] was 1.03 h, the “Cmax CMS/CMS-E2 in kidneys” value ([5]; rat kidney cortex, single i.p. CMS or CMS-E2 20 mg/kg CBA, LC-MS/MS) was 281 ± 92.8 µg/g and the “CMS concentration in renal tissue at 6, 8 h” value ([5]; rat kidney, single i.p. CMS 10 mg/kg CBA, LC-MS/MS) was “below the lower limit”. The “CMS concentration in renal tissue at 24 h” value ([5]; rat kidney, single i.p. CMS 20 mg/kg CBA, LC-MS/MS) was “below the lower limit”, the “Kidney/plasma ratio of Cmax, CMS/CMS-E2” value ([5]; rats, single i.p. CMS or CMS-E2 20 mg/kg CBA) was 7.11 and the “t1/2 in prior reports” value [6] was 0.333 to 0.667 h. For the same substance, the “peak BUN level” value (rats [7]; single i.p. CMS 10 mg/kg CBA) was 8.09 ± 1.66 mmol/L, the “peak CR level” value (rats [7]; single i.p. CMS 10 mg/kg CBA) was 31.3 ± 5.41 µmol/L and the “time of peak BUN” value (rats [7]; single i.p. CMS 10 mg/kg CBA) was 5.00 ± 0.00 h. The “time of peak CR level” value (rats [7]; single i.p. CMS 10 mg/kg CBA) was 2.67 ± 1.70 h, the “peak BUN level” value (rats [7]; [12]) was 17.8 ± 3.83 mmol/L and the “peak CR level” value (rats [7]; [12]) was 93.1 ± 29.8 µmol/L. For the same substance, the “time of peak BUN” value (rats [7]; [12]) was 7.82 ± 1.34 h, the “time of peak CR level” value (rats [7]; [12]) was 5.36 ± 1.30 h and the “histological lesions during the first 2 h” value (rats [8]; single i.p. CMS 10 mg/kg CBA) was “No obvious histological lesion”. The “histological lesions during the first 2 h” value (rats [8]; [12]) was “No obvious histological lesion”, the “recovery of histological damage at 8 h” value (rats [8]; single i.p. CMS 10 mg/kg CBA) was “most of the damage was completely recovered” and the “maximal SQS” value (rats [8]; single i.p. CMS 10 mg/kg CBA) was 2.00 ± 0.00. For the same substance, the “recovery of histological damage at 24 h” value (rats [8]; single i.p. CMS 20 mg/kg CBA) was “all damage was completely recovered”, the “maximal SQS” value (rats [8]; [12]) was 3.00 ± 0.00 and the “renal CMS conversion” value [9] was < 1%. The “CLCMS/CMS-E2 (total body clearance)” value [10] was 5.14 ± 0.196 mL/min/kg, the “Ka CMS/CMS-E2 (absorption rate)” value [10] was 2.02 ± 0.260 h⁻¹ and the “V (volume of distribution)” value [10] was 0.194 ± 0.0128 L/kg. For the same substance, the “S (slope between colistin/colistin B concentration in effect compartment and CR)” value (rats [11]; E = E0 + S·Ce) was 20.9 ± 9.13 mmol/g, the “Ke (rate from colistin/colistin B central compartment to effect compartment), BUN” value (rats [11]; indirect link PK-TD model, effect = BUN) was 0.157 ± 0.100 h⁻¹ and the “Ke (rate from colistin/colistin B central compartment to effect compartment), CR” value (rats [11]; indirect link PK-TD model, effect = plasma CR) was 0.833 ± 0.555 h⁻¹. The “Tlag (lag time), BUN” value (rats [11]; reciprocal of Ke, effect = BUN) was 8.45 ± 4.08 h and the “Tlag (lag time), CR” value (rats [11]; reciprocal of Ke, effect = plasma CR) was 1.73 ± 1.22 h.
